This is an account of results in ChEMBL document CHEMBL1126701, “New mechanism-based inactivators of trypsin-like proteinases. Selective inactivation of urokinase by functionalized cyclopeptides incorporating a sulfoniomethyl-substituted m-aminobenzoic acid residue” (J Med Chem, 1993).

The target in test [1] is Plasminogen (Homo sapiens) (UniProt P00747). Kind of test: Ratio of inactivation to apparent binding constant against plasmin;NI=no inhibition. An outline of the steps: (§1)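 Plasmin (1 μM; 0.7 μM in one series) preincubated with inhibitor 34-560 μM at pH 7.5, 25 °C. Aliquots assayed for residual activity on S-2251. kobs from semilog plots; kinact/KI from Kitz-Wilson analysis or as kobs/[I].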
Sequence of Plasminogen (Homo sapiens) (P00747 97-580 limits assumed): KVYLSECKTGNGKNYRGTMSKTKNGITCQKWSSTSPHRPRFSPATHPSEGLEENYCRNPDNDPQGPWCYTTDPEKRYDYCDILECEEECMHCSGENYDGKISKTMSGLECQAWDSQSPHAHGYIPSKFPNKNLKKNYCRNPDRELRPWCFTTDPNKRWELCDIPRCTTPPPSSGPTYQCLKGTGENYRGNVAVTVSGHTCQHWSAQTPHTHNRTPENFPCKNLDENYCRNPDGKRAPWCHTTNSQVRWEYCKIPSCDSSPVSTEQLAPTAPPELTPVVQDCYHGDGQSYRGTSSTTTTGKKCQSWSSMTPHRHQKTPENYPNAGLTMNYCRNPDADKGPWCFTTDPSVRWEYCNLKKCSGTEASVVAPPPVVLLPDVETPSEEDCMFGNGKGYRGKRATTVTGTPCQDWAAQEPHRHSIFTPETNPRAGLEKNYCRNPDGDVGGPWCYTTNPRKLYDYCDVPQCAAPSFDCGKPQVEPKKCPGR
Sequence of Plasminogen (Homo sapiens) (P00747 581-810 limits assumed): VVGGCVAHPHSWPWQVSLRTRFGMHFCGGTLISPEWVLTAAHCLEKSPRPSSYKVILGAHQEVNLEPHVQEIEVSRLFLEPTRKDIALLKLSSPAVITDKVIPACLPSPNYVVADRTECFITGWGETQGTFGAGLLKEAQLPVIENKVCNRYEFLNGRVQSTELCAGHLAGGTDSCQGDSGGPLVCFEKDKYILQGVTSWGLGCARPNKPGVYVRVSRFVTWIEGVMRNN

For test [2], the target named is Prothrombin (Homo sapiens) (UniProt P00734). Kind of test: Ratio of inactivation to apparent binding constant against thrombin;NI=no inhibition. Summed up:
(§2)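 Thrombin (0.1 μM) preincubated with 300 μM inhibitor at pH 7.5, 25 °C. Timed aliquots assayed for residual activity with S-2238. Pseudo-first-order kobs from semilog plot of remaining activity vs time.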

In test [3] the target is T1, Urokinase-type plasminogen activator (Homo sapiens, UniProt P00749). Nature of the test: Ratio of inactivation to apparent binding constant against human urokinase; NI=no inhibition.
Test [4] concerns the target T2, Serine protease 1 (Bos taurus) (UniProt P00760).
T2 sequence (whole entry): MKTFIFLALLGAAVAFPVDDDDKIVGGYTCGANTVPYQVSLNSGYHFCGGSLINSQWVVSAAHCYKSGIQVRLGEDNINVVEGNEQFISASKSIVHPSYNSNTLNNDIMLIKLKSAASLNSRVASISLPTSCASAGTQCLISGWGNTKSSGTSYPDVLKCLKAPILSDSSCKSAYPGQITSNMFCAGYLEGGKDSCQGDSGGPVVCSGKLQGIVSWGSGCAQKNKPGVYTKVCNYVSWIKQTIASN
Kind of test: Ratio of inactivation to apparent binding constant against bovine trypsin;NI=no inhibition.

For test [5], the target named is Tissue-type plasminogen activator (Homo sapiens) (UniProt P00750). Nature of the test: Ratio of inactivation to apparent binding constant against tissue plasminogen activator (t-PA);NI=no inhibition. An outline of the steps: (§3)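 t-PA (0.75 μM) preincubated with inhibitor 0.37-1 mM at pH 7.5, 25 °C. Aliquots assayed periodically for remaining amidolytic activity with p-nitroanilide substrate. kobs from semilogarithmic plots.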
Sequence of Tissue-type plasminogen activator (Homo sapiens) (P00750 36-562 limits assumed): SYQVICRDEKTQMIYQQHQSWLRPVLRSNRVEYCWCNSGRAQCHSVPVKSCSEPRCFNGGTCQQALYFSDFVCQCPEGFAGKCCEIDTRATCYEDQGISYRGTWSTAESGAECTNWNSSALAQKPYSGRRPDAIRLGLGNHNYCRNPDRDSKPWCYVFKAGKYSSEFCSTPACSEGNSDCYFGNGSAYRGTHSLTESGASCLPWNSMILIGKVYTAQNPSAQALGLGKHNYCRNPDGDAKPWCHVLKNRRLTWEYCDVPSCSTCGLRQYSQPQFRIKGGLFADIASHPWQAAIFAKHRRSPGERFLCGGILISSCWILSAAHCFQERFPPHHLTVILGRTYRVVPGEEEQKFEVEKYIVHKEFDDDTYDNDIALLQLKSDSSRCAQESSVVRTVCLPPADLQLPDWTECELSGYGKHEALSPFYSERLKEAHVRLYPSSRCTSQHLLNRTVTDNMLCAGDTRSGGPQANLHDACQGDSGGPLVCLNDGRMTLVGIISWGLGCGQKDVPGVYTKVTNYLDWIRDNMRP

The target in test [6] is Plasminogen (Homo sapiens) (UniProt P00747). Kind of test: Ratio of inactivation to apparent binding constant against plasmin. Summed up:
as §1

The target in test [7] is Tissue-type plasminogen activator (Homo sapiens) (UniProt P00750). Kind of test: Ratio of inactivation to apparent binding constant against tissue plasminogen activator (t-PA). Summed up:
as §3

For test [8], the target named is Prothrombin (Homo sapiens) (UniProt P00734). Nature of the test: Ratio of inactivation to apparent binding constant against thrombin. An outline of the steps:
as §2

Test [9] deals with T1, Urokinase-type plasminogen activator. Nature of the test: Apparent binding constant against Human urokinase. Summed up:
(§4)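 Pseudo-first-order inactivation at pH 7.5, 25 °C, inhibitor in excess. Two methods. Preincubation: aliquots taken over time and assayed for residual activity, kobs from semilog plots. Progress curve: continuous A405 with chromogenic substrate present, vs blank with inhibitor and substrate (trypsin 0.5 μM, BAPNA 0.3 mM, 1.5% DMSO; urokinase 31 nM, S-2444). KI and kinact from double-reciprocal (Wilkinson) fits.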

Test [10] has as its target T2, Serine protease 1 (Bos taurus).
Test [11] has as its target T1, Urokinase-type plasminogen activator. Kind of test: Ratio of inactivation to apparent binding constant against human urokinase. An outline of the steps: as §4
For another test, the target named is T3, Serine protease 1 (Bos taurus, UniProt P00760).
T3 sequence (P00760 whole entry): T2 sequence (whole entry)
Kind of test: Apparent binding constant against bovine trypsin. An outline of the steps:
as §4

Test [12] addresses T1, Urokinase-type plasminogen activator.
Test [13] deals with T2, Serine protease 1 (Bos taurus). Nature of the test: Ratio of inactivation to apparent binding constant against bovine trypsin. Summed up:
as §4

Test [14] shares this target. Kind of test: Inactivation constant determined against bovine trypsin. An outline of the steps: as §4
Test [15] addresses Trypsin (Sus scrofa) (UniProt P00761). Nature of the test: Ratio of inactivation to apparent binding constant against porcine trypsin.
Test [16] deals with T1, Urokinase-type plasminogen activator. Kind of test: Inactivation constant determined against urokinase. Summed up:
as §4

Test [17] deals with Trypsin (Sus scrofa) (UniProt P00761). Nature of the test: Inactivation constant determined against porcine trypsin.
Sequence of Trypsin (Sus scrofa) (P00761 whole entry, looked up): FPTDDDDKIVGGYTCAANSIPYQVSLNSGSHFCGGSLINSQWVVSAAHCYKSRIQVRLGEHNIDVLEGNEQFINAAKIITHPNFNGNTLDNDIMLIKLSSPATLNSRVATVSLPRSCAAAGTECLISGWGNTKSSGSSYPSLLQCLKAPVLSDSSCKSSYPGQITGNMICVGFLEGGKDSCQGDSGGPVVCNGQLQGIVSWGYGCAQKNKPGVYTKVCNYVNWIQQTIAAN
The target of test [18] is T1, Urokinase-type plasminogen activator. Nature of the test: Ratio of inactivation to apparent binding constant against human urokinase (obtained as k obs/[I] at low inhibitor concentration). Summed up: (§5)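 For weak inactivation, kinact/KI taken as kobs/[I] at low inhibitor concentration. Preincubation at pH 7.5, 25 °C: trypsin 4.5 μM or urokinase 55 μM with excess inhibitor. Aliquots diluted (or filtered at 4 °C) and assayed for residual activity on BAPNA or S-2444. kobs by least squares of semilog remaining activity vs time.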

In test [19] the target is T2, Serine protease 1 (Bos taurus). Nature of the test: Ratio of inactivation to apparent binding constant against bovine trypsin (obtained as k obs/[I] at low inhibitor concentration). Summed up: as §5

pKi: −log10 of the molar value. Calls of active or inactive are those of the source. No cut-off for these calls is given here.

With `NCCCCC1NC(=O)CNC(=O)c2cc(CBr)ccc2NC1=O` (stereo unspecified), the Ratio entry in [1], in test [2], in [3], in test [4] and in test [5] was “inactive” in each case.

`C[S+](C)Cc1ccc2cc1C(=O)NCC(=O)NC(CCCCN)C(=O)N2` (stereo unspecified): the Ratio entry in test [1], in test [2], in test [4] and in [5] was “inactive” in each case.

`N=C(N)NCCCC1NC(=O)CNC(=O)c2cc(CBr)ccc2NC1=O` (stereo unspecified): the Ratio result in test [6] was “No inactivation”; in [3] it was 14 M⁻¹ s⁻¹; in test [4], 5 M⁻¹ s⁻¹; in [7], “No inactivation”; in test [8] it was “No inactivation”.

As for `C[S+](Cc1ccc2cc1C(=O)NCC(=O)NC(CCCN=C(N)N)C(=O)N2)c1ccccc1` (stereo unspecified), the figures for the pKi (in [9]; at Serine protease 1) were 5.05 and 4.92, respectively. For the same compound, the values for the kinact in test [10] and in test [12] were 0.011 s⁻¹ and 0.021 s⁻¹, respectively. Moreover, the Ratio came to 2330 M⁻¹ s⁻¹ in test [11]; 12 M⁻¹ s⁻¹ in [2]; 40 M⁻¹ s⁻¹ in test [6]; 916 M⁻¹ s⁻¹ in test [13]; 1 M⁻¹ s⁻¹ in test [5].

`NCCCCC1NC(=O)CNC(=O)c2cc(ccc2CBr)NC1=O` (stereo unspecified): the pKi at Serine protease 1 was 4.10. Besides, the Ratio result in test [1], in [2] and in test [5] was “inactive” each time. The compound also showed a K inact in [14] of 0.02 s⁻¹. Besides, the Ratio in test [13] is 250 M⁻¹ s⁻¹.

On to `N=C(N)NCCCC1NC(=O)CNC(=O)c2cc(ccc2CBr)NC1=O` (stereo unspecified), for which the pKi is 4.04 in test [9] and 4.26 at Serine protease 1. In addition, the Ratio in [11] was 185 M⁻¹ s⁻¹; in test [6], 2 M⁻¹ s⁻¹; at Trypsin (Sus scrofa) [15] it was 2050 M⁻¹ s⁻¹; in [13], 560 M⁻¹ s⁻¹. Besides, the Ratio entry in test [2] and in test [5] was “inactive” in each case. Moreover, the K inact is 0.031 s⁻¹ in test [14], 0.017 s⁻¹ in [16] and 0.041 s⁻¹ on Trypsin (Sus scrofa) [17].

As to `C[S+](Cc1ccc2c(c1)C(=O)NCC(=O)NC(CCCCN)C(=O)N2)c1ccccc1` (stereo unspecified), in test [11], the Ratio was determined as 25 M⁻¹ s⁻¹. In addition, the Ratio result in test [1], in test [2], in [4] and in test [5] was “inactive” each time.

Turning to `C[S+](C)Cc1ccc2cc1C(=O)NCC(=O)NC(CCCN=C(N)N)C(=O)N2` (stereo unspecified), the pKi in [9] was 4.39. Moreover, the Ratio in test [11] came out at 341 M⁻¹ s⁻¹; in test [13], 1 M⁻¹ s⁻¹. The Ratio entry in test [1], in test [2] and in test [5] was “inactive” each time. In addition, the K inact in test [16] is 0.014 s⁻¹.

In the case of `C[S+](Cc1ccc2cc1C(=O)NCC(=O)NC(CCCCN)C(=O)N2)c1ccccc1` (stereo unspecified), the pKi in [9] is 3.30; at Serine protease 1, 5.06. Besides, the Ratio in [11] stood at 154 M⁻¹ s⁻¹; in test [6] it was 75 M⁻¹ s⁻¹; in test [13] it was 860 M⁻¹ s⁻¹. For the same compound, the Ratio entry in [2] and in test [5] was “inactive” throughout. The results for the K inact in test [14] and in test [16] were 0.0075 s⁻¹ and 0.077 s⁻¹, respectively.

Turning to `C[S+](Cc1ccc2c(c1)C(=O)NCC(=O)NC(CCCN=C(N)N)C(=O)N2)c1ccccc1` (stereo unspecified), the Ratio entry in test [1], in [2] and in test [5] was “inactive” each time. Further, the results for the Ratio in test [18] and in test [19] were 14 M⁻¹ s⁻¹ and 50 M⁻¹ s⁻¹, respectively.
